Assay results: ChEMBL document CHEMBL5247578, “Effective synthesis of benzimidazoles-imidazo[1,2-a]pyrazine conjugates: A comparative study of mono-and bis-benzimidazoles for antitumor activity” (Eur J Med Chem, 2019)

Experiments:
Type in all cases: functional
NCI-H23 [1] = test: Antiproliferative activity against human NCI-H23 cells assessed as cell growth at 0.000001 M incubated for 48 hrs by SRB assay relative to control; details: read-out: Activity
ACHN = test: Antiproliferative activity against human ACHN cells assessed as cell growth at 0.0000001 M incubated for 48 hrs by SRB assay relative to control; details: dose 100 nM, read-out: Activity
Method in brief: (§1)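 NCI-60 five-dose screen over 10^-4–10^-8 M (10-fold dilutions). Cells grown in RPMI 1640 with 5% FBS and 2 mM L-glutamine, seeded at 5,000–40,000 cells/well and preincubated 24 h. Drug from DMSO stock, 48 h at 37 °C, 5% CO2. Adherent cells TCA-fixed and stained with 0.4% SRB; A515 read. Percent growth = (Ti−Tz)/(C−Tz)×100, or (Ti−Tz)/Tz×100 when Ti<Tz.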

KM12 [2] = test: Antiproliferative activity against human KM12 cells assessed as cell growth at 0.000001 M incubated for 48 hrs by SRB assay relative to control; details: read-out: Activity
NCI-H23 [3] = test: Antiproliferative activity against human NCI-H23 cells assessed as cell growth at 0.00001 M incubated for 48 hrs by SRB assay relative to control; details: read-out: Activity
A549 = test: Antiproliferative activity against human A549 cells assessed as cell growth at 0.00001 M incubated for 48 hrs by SRB assay relative to control; details: read-out: Activity; method in brief: as §1
TK-10 = test: Antiproliferative activity against human TK-10 cells assessed as cell growth at 0.00000001 M incubated for 48 hrs by SRB assay relative to control; details: dose 10 nM, read-out: Activity
SF-539 [4] = test: Growth inhibition against human SF-539 cells assessed as total growth inhibitory concentration incubated for 48 hrs by sulforhodamine B assay
OVCAR-4 [5] = test: Antiproliferative activity against human OVCAR-4 cells assessed as cell growth at 0.0000001 M incubated for 48 hrs by SRB assay relative to control; details: dose 100 nM, read-out: Activity
MDA-MB-468 [6] = test: Antiproliferative activity against human MDA-MB-468 cells assessed as cell growth at 0.00000001 M incubated for 48 hrs by SRB assay relative to control; details: dose 10 nM, read-out: Activity
SF-539 [7] = test: Growth inhibition against human SF-539 cells incubated for 48 hrs by sulforhodamine B assay
COLO 205 = test: Antiproliferative activity against human COLO 205 cells assessed as cell growth at 0.0001 M incubated for 48 hrs by SRB assay relative to control; details: read-out: Activity; method in brief: as §1
KM12 [8] = test: Antiproliferative activity against human KM12 cells assessed as cell growth at 0.0001 M incubated for 48 hrs by SRB assay relative to control; details: read-out: Activity
SNB-19 = test: Antiproliferative activity against human SNB-19 cells assessed as cell growth inhibition by measuring lethal concentration incubated for 48 hrs by sulforhodamine B assay; details: read-out: LC50 (the source's name)
Method in brief: (§2)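 NCI-60 five-dose screen (10^-4 to 10^-8 M, 10-fold dilutions; DMSO stocks). Cells in RPMI 1640 with 5% FBS and 2 mM L-glutamine, preincubated 24 h, then exposed 48 h at 37 °C, 5% CO2. Fixed with cold TCA, stained with 0.4% SRB, absorbance read at 515 nm. Time-zero plates used as reference. LC50 taken from [(Ti-Tz)/Tz]×100 […].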

NCI-H226 [9] = test: Antiproliferative activity against human NCI-H226 cells assessed as cell growth inhibition by measuring lethal concentration incubated for 48 hrs by sulforhodamine B assay; details: read-out: LC50 (the source's name)
OVCAR-5 = test: Antiproliferative activity against human OVCAR-5 cells assessed as cell growth at 0.0000001 M incubated for 48 hrs by SRB assay relative to control; details: dose 100 nM, read-out: Activity
NCI-H226 [10] = test: Antiproliferative activity against human NCI-H226 cells assessed as cell growth at 0.00000001 M incubated for 48 hrs by SRB assay relative to control; details: dose 10 nM, read-out: Activity
NCI-H226 [11] = test: Antiproliferative activity against human NCI-H226 cells assessed as cell growth at 0.0000001 M incubated for 48 hrs by SRB assay relative to control; details: dose 100 nM, read-out: Activity
SF-268 = test: Antiproliferative activity against human SF-268 cells assessed as cell growth at 0.0001 M incubated for 48 hrs by SRB assay relative to control; details: read-out: Activity
MDA-MB-468 [12] = test: Antiproliferative activity against human MDA-MB-468 cells assessed as cell growth at 0.0000001 M incubated for 48 hrs by SRB assay relative to control; details: dose 100 nM, read-out: Activity
SF-295 = test: Antiproliferative activity against human SF-295 cells assessed as cell growth at 0.0000001 M incubated for 48 hrs by SRB assay relative to control; details: dose 100 nM, read-out: Activity
SN12C [13] = test: Antiproliferative activity against human SN12C cells assessed as cell growth at 0.00000001 M incubated for 48 hrs by SRB assay relative to control; details: dose 10 nM, read-out: Activity
UACC-62 [14] = test: Antiproliferative activity against human UACC-62 cells assessed as cell growth at 0.0001 M incubated for 48 hrs by SRB assay relative to control; details: read-out: Activity
CAKI-1 = test: Antiproliferative activity against human CAKI-1 cells assessed as cell growth at 0.0000001 M incubated for 48 hrs by SRB assay relative to control; details: dose 100 nM, read-out: Activity; method in brief: as §1
SN12C [15] = test: Growth inhibition against human SN12C cells incubated for 48 hrs by sulforhodamine B assay
MOLT-4 = test: Antiproliferative activity against human MOLT-4 cells assessed as cell growth inhibition by measuring lethal concentration incubated for 48 hrs by sulforhodamine B assay; details: read-out: LC50 (the source's name)
BT-549 = test: Antiproliferative activity against human BT-549 cells assessed as cell growth at 0.00001 M incubated for 48 hrs by SRB assay relative to control; details: read-out: Activity; method in brief: as §1
SK-MEL-5 = test: Antiproliferative activity against human SK-MEL-5 cells assessed as cell growth at 0.00000001 M incubated for 48 hrs by SRB assay relative to control; details: dose 10 nM, read-out: Activity
SW-620 = test: Growth inhibition against human SW620 cells incubated for 48 hrs by sulforhodamine B assay
M14 = test: Growth inhibition against human M14 cells incubated for 48 hrs by sulforhodamine B assay
OVCAR-4 [16] = test: Antiproliferative activity against human OVCAR-4 cells assessed as cell growth at 0.000001 M incubated for 48 hrs by SRB assay relative to control; details: read-out: Activity
786-0 = test: Antiproliferative activity against human 786-0 cells assessed as cell growth at 0.0001 M incubated for 48 hrs by SRB assay relative to control; details: read-out: Activity; method in brief: as §1
UACC-62 [17] = test: Antiproliferative activity against human UACC-62 cells assessed as cell growth inhibition by measuring lethal concentration incubated for 48 hrs by sulforhodamine B assay; details: read-out: LC50 (the source's name); method in brief: as §2
SR = test: Antiproliferative activity against human SR cells assessed as cell growth at 0.0000001 M incubated for 48 hrs by SRB assay relative to control; details: dose 100 nM, read-out: Activity
SK-MEL-2 = test: Antiproliferative activity against human SK-MEL-2 cells assessed as cell growth at 0.00001 M incubated for 48 hrs by SRB assay relative to control; details: read-out: Activity
MDA-MB-231 = test: Growth inhibition against human MDA-MB-231 cells incubated for 48 hrs by sulforhodamine B assay

Structure (SMILES)	growth at 1 µM (NCI-H23 [1]) [%]	growth at 0.1 µM (ACHN) [%]	growth at 1 µM (KM12 [2]) [%]	growth at 10 µM (NCI-H23 [3]) [%]	growth at 10 µM (A549) [%]	growth at 0.01 µM (TK-10) [%]	TGI (SF-539 [4]) [µM]	growth at 0.1 µM (OVCAR-4 [5]) [%]	growth at 0.01 µM (MDA-MB-468 [6]) [%]	GI50 (SF-539 [7]) [µM]	growth at 100 µM (COLO 205) [%]	growth at 100 µM (KM12 [8]) [%]	CC50 (SNB-19) [µM]	CC50 (NCI-H226 [9]) [µM]	growth at 0.1 µM (OVCAR-5) [%]	growth at 0.01 µM (NCI-H226 [10]) [%]	growth at 0.1 µM (NCI-H226 [11]) [%]	growth at 100 µM (SF-268) [%]	growth at 0.1 µM (MDA-MB-468 [12]) [%]	growth at 0.1 µM (SF-295) [%]	also measured
COc1ccc(-c2cn3ccnc3c(-c3ccc4ncn(C5CCCCC5)c4c3)n2)cc1	68	100	57	13	14	88	2.49	96	93	0.569	-5	10	> 100	> 100	90	101	96	29	99	91	growth at 0.01 µM (SN12C [13]): 97%; growth at 100 µM (UACC-62 [14]): 8%; growth at 0.1 µM (CAKI-1): 90%; GI50 (SN12C [15]): 2.11 µM; CC50 (MOLT-4): > 100 µM; growth at 10 µM (BT-549): -18%; growth at 0.01 µM (SK-MEL-5): 98%; GI50 (SW-620): 0.734 µM; GI50 (M14): 0.612 µM; growth at 1 µM (OVCAR-4 [16]): 84%; growth at 100 µM (786-0): 2%; CC50 (UACC-62 [17]): > 100 µM; growth at 0.1 µM (SR): 91%; growth at 10 µM (SK-MEL-2): 21%; GI50 (MDA-MB-231): 2.83 µM
c1ccc(Cn2cnc3ccc(-c4nc(-c5ccc6c(c5)ncn6C5CCCCC5)cn5ccnc45)cc32)cc1	86	97	93	-46	-46	84	2.6	98	100	1.06	-39	-7	> 100	> 100	89	103	103	5	104	92	growth at 0.01 µM (SN12C [13]): 102%; growth at 100 µM (UACC-62 [14]): 9%; growth at 0.1 µM (CAKI-1): 88%; GI50 (SN12C [15]): 2.27 µM; CC50 (MOLT-4): > 100 µM; growth at 10 µM (BT-549): -82%; growth at 0.01 µM (SK-MEL-5): 101%; GI50 (SW-620): 3.4 µM; GI50 (M14): 1.45 µM; growth at 1 µM (OVCAR-4 [16]): 96%; growth at 100 µM (786-0): 4%; CC50 (UACC-62 [17]): > 100 µM; growth at 0.1 µM (SR): 98%; growth at 10 µM (SK-MEL-2): -41%; GI50 (MDA-MB-231): 1.68 µM
